# A selection: hits, their analogues and other compounds. The true share with any hit is near 3.5%.
# MrgX1 ag = agonists of human MrgX1 receptor, primary screen, HEK293 cells, Fluo-4 calcium flux. B-score at 10 µM. Mas-related G-protein coupled receptor member X1 (Homo sapiens), Q96LB2. Fluo-4 calcium fluorescence, agonist mode; hits give high values. AID 588627, 2011. 0.44% of 310,000 active;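 active means calcium response B-score plate-corrected fluorescence ratio at least 3 library SD, with starting fluorescence B-score inside 5 SD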
#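 Material: MrgX1-expressing HEK293 cells; input: 15,000 cells per well; doses: test compound given as first of three sequential additions; schedule: overnight plating before 1 h dye loading; technique: Fluo-4 NW calcium-flux fluorescence, kinetic read; evaluation: baseline-normalised fluorescence change ratio, B-scored; control set: plate-wise positive and negative controls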
# MrgX1 allo act = positive allosteric modulators of MrgX1, primary screen, HEK293 cells, Fluo-4 calcium flux; Mas-related G-protein coupled receptor member X1 (Homo sapiens), Q96LB2; FDSS; hits give high values; B-score at 10 µM; 0.63% of 310,000 active; AID 588675, 2011;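 active means plate-corrected calcium response at least 3 library SD above typical, normal starting fluorescence, not activating the receptor alone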;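 further: compound read alongside a low EC10 to EC30 dose of BAM8-22 agonist; peak minus trough fluorescence over baseline measured at the second addition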
# RGS4 pot = RGS4 potentiators or activators, primary screen, cell-based, HEK293 M3R inducible RGS4, calcium flux; carbachol calcium flux Fluo4; hits give low values; 0.92% of 310,000 active; B-score at 10 µM;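 active means B-score of the integrated calcium signal more than 4 SD below the library mean, with starting fluorescence not abnormally high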;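 further: negative B-score means reduced calcium response which marks RGS4 activation or potentiation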
#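 Test system: HEK293 cells with stable M3R and inducible RGS4; also added: carbachol at ECmax as muscarinic agonist stimulus; schedule: dye loading 30 min 37 °C, buffer rest 30 min RT; technique: kinetic calcium fluorescence imaging with Fluo4-AM dye, 2 µM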
# RGS4 inh = RGS4 inhibitors, primary screen, cell-based, HEK293 M3R inducible RGS4, calcium flux; Fluo-4 calcium flux; hits give high values; triggered by carbachol at its EC20; B-score at 10 µM; 0.45% of 310,000 active; Regulator of G-protein signaling 4 (Homo sapiens), P49798;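 active means B-score, a plate-corrected calcium signal, over three deviations above library mean, with baseline fluorescence within five deviations of library mean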;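 further: RGS4 expression induced by doxycycline in cells with stable M3 receptor; B-score is computed from the integrated fluorescence ratio over baseline after carbachol; higher B-score means a larger calcium signal and so more RGS4 inhibition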
# Target sequence (P49798 whole entry, looked up): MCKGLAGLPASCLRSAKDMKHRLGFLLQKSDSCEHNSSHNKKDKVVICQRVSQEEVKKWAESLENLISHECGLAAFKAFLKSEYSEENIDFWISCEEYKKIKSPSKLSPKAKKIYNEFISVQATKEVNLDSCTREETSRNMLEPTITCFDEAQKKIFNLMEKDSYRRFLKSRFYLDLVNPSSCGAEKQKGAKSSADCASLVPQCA
# MrgX1 antag = antagonists of human MrgX1 receptor, primary screen, HEK293 cells, Fluo-4 calcium flux. 1.3% of 310,000 active. B-score at 10 µM. BAM8-22 antagonism; hits give low values;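 active means calcium-response B-score plate-corrected more than 3 library SD below zero, starting fluorescence within 5 deviations, no agonist response on first addition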;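 further: peak minus trough fluorescence over baseline after final BAM8-22 challenge near maximal dose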
# * marks the source's active call; other numbers are inactive results; i = inactive; nt = no result shown.
SMILES,MrgX1 ag,MrgX1 allo act,RGS4 pot,RGS4 inh,MrgX1 antag
O=C(Nc1ccccc1Cc1ccccc1)c1oc2ccccc2c1COc1ccccc1,i,i,i,i,-5.5*
CCN(CC)CCOC(=O)c1ccc(NC(=O)c2ccc(Cl)c(S(=O)(=O)N3CCCCCC3)c2)cc1,i,i,i,i,-6.8*
O=C(N/N=C/C(Br)=C/c1ccccc1)c1ccccc1F,i,7*,i,i,i
Cc1cccc(NC(=S)NNC(=O)COc2ccc(Cl)cc2Cl)c1,i,10*,i,i,i
COc1ccc(NC(=O)/C=C/c2ccccc2)c([N+](=O)[O-])c1,i,i,i,i,-7.1*
COc1cc2c(cc1OC)/C(=C/C(=O)c1ccc(OC)c([N+](=O)[O-])c1)NCC2,i,i,-7.3*,i,-4.6*
Cc1ccccc1C(=O)N=c1c(C#N)cc2c(=O)n3cccc(C)c3nc2n1Cc1ccco1,i,i,i,i,i
COc1ccc(C)cc1S(=O)(=O)NCC(c1ccc2c(c1)OCO2)N1CCOCC1 (centres undefined),i,i,i,i,i
CCCCCCCCCCCCN1[C@@H](CC(=O)O)c2cc(F)ccc2S1(=O)=O,i,i,-7.7*,i,i
CC1=C(C)CS(=O)N(S(=O)(=O)c2ccc(Cl)cc2)C1 (centres undefined),52*,i,i,i,i
CCc1nc(Nc2ccc3c(c2)OCCO3)c2oc3ccccc3c2n1,i,i,-7.3*,i,i
CCN(CC)S(=O)(=O)c1ccc(C)c(NC(=O)COC(=O)CN2C(=O)NC(C)(C)C2=O)c1,i,i,i,i,i
Clc1ccc(-n2nnnc2-c2cnc(-c3ccncc3)nc2-c2cccs2)cc1,i,i,i,i,i
CCN1C/C(=C/c2cccc([N+](=O)[O-])c2)C(=O)/C(=C/c2cccc([N+](=O)[O-])c2)C1,i,i,nt,nt,i
COc1ccc(S(=O)(=O)N2CCCCC2)cc1NC(=O)c1ccc2ccccc2n1,i,i,i,i,i
C#CCOc1c(Br)cc(/C=N/O)cc1OCC,i,7.9*,i,i,i
CC(C)(C#CC(O)(c1ccccc1)c1ccccc1)N1CCCCC1,i,i,-7.1*,i,i
CCCCCCCN1C2=NCCCN2c2ccccc21,i,i,i,i,i
O=C(Nc1cc(C(F)(F)F)ccc1Cl)c1ccncc1,i,i,i,i,i
CS(=O)(=O)N(CC(=O)NCc1ccccc1Cl)c1cccc([N+](=O)[O-])c1,i,i,i,i,i
CCOC(=O)C1CCN(c2cc3c(cc2NC(=O)c2ccccc2OCC)n(C)c(=O)n3C)CC1,i,i,-7.8*,i,i
COc1ccc2ccccc2c1/C=N/NC(=O)c1nnn(-c2nonc2N)c1C(C)C,i,i,-7.1*,i,i
O=C(c1ccc(OC2CCN(CCCc3ccccc3)CC2)cc1)N1CCCC1,i,i,-7.4*,i,i
COc1ccc(CNCCC(c2ccc(OC(C)C)cc2)C(C)C)cc1OC (centres undefined),i,i,i,i,i
CCCNC(=O)c1ccc2c(c1)nc(C)n2-c1cccc(Cl)c1,i,i,-7.5*,i,i
CCOC(=O)c1c(C(F)(F)C(F)(F)C(F)(F)C(F)(F)F)n[nH]c1C,i,i,i,i,i
C=CCN1C(=O)C(CC(=O)O)SC1=Nc1ccc(C)cc1 (centres undefined),i,i,i,i,i
Cc1ccc(CC(=O)Nc2nccs2)cc1,i,i,i,i,i
CCC(C)(C)NC(=O)C(c1ccco1)N(C(=O)Cn1nnc2ccccc21)c1ccc2c(c1)OCO2 (centres undefined),i,8.9*,i,i,i
